Measurements collected from several papers.
Lines come from different studies, so protocols differ.
CDK4 with cyclin D1: Cyclin-dependent kinase 4, with cyclin D1 (CDK4, Homo sapiens, UniProt P11802)
CDK4 with cyclin D3: Cyclin-dependent kinase 4, with cyclin D3 (CDK4, Homo sapiens, UniProt P11802)
CDK4: Cyclin-dependent kinase 4 (CDK4, Homo sapiens, UniProt P11802)

CO[C@@H]1[C@H](N(C)C(=O)c2ccccc2)C[C@H]2O[C@]1(C)n1c3ccccc3c3c4c(c5c6ccccc6n2c5c31)C(=O)NC4 — inhibition (CDK4 with cyclin D1; enzyme activity; inhibitor; 1 µM): 4%
C[C@]1(O)CCCN(c2nc(Nc3ccc(S(=O)(=O)N[C@H]4CC[C@H](CN5CCN(c6ccc(C7CCC(=O)NC7=O)cc6F)CC5)CC4)cc3F)ncc2C(F)(F)F)C1 (some centres unmarked) — remaining binding (CDK4 with cyclin D3; binding; competition with immobilised ligand; 1 µM): 96%
COc1ccc2[nH]c3c4[nH]c5ccc(OC)cc5c4c4c(c3c2c1)C(=O)NC4=O — remaining binding (CDK4 with cyclin D3; binding; 1 µM): 74%
CNS(=O)(=O)c1ccc(Nc2ncc(C(F)(F)F)c(N3CCC[C@](C)(O)C3)n2)c(C)c1 — remaining binding (CDK4; binding; competition with immobilised ligand; 1 µM): 71%
CCCCC(=O)Nc1ccc(-c2ccc3ncn(CCC)c(=O)c3c2)cn1 — remaining binding (CDK4 with cyclin D1; binding; competition with immobilised ligand; 0.5 µM): 100%
C[C@]1(O)CCCN(c2nc(Nc3ccc(S(=O)(=O)N[C@H]4CC[C@H](CN5CCN(c6ccc(C7CCC(=O)NC7=O)cc6F)CC5)CC4)cc3Cl)ncc2C(F)(F)F)C1 (some centres unmarked) — remaining binding (CDK4 with cyclin D1; binding; competition with immobilised ligand; 1 µM): 91%
C=CC(=O)N1CCC([C@@H]2CCNc3c(C(N)=O)c(-c4ccc(Oc5ccccc5)cc4)nn32)CC1 — inhibition (CDK4 with cyclin D1; enzyme activity; inhibitor; 1 µM): 0%
Cc1ccc(NC(=O)c2ccnc(C(F)(F)F)c2)cc1-c1cc(OCCO)nc(N2CCOCC2)c1 — remaining binding (CDK4 with cyclin D3; binding; 1 µM): 100%
C1=C/COCc2cc(ccc2OCCN2CCCC2)Nc2nccc(n2)-c2cccc(c2)COC/1 — remaining binding (CDK4 with cyclin D1; binding; 0.1 µM): 48%
CC#CC(=O)N1CCC[C@H]1c1nc(-c2ccc(C(=O)Nc3ccccn3)cc2)c2c(N)nccn12 — inhibition (CDK4; enzyme activity; inhibitor; 1 µM): 0%
CN1CCN(C(=O)c2ccc(NC(=O)Nc3ccc(N(C)c4ccnc(Nc5ccc(CS(C)(=O)=O)cc5)n4)cc3)cc2)CC1 — remaining binding (CDK4 with cyclin D3; binding; 1 µM): 89%
